Each structure is given as a SMILES string. Where a SMILES comes first, the peptide text is derived from it. [ ]: non-standard residue; d: D form. The star is where a group is joined. ξ: configuration not given here. Boc = CC(C)(C)OC(=O)*; ξOrn = NCCCC(N)C(=O)O; OtBu = CC(C)(C)O*; Sar = CNCC(=O)O

Assay [1] has as its system Plasmodium berghei. Briefly: Antimalarial activity against schizonts of chloroquine-sensitive Plasmodium berghei ANKA 2.34 assessed as chemosuppression of schizont numbers at 200 uM after 16 hrs relative to control. Type of assay: functional. Put shortly:
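Peptides in PBS with 0.1% DMSO and 5% ethanol were incubated with P. berghei cultures for 16 h at 37 °C, with chloroquine as positive control. Schizonts per 2000 erythrocytes were counted on smears from 0.5 mL culture samples, in duplicate and averaged. Reduction in schizont number is expressed against drug-free control cultures.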

Assay [2] relates to Plasmodium berghei. Briefly: Antimalarial activity against schizonts of chloroquine-sensitive Plasmodium berghei ANKA 2.34 after 16 hrs. Type of assay: functional, organism-based. The settings on record: ANKA 2.34, 16 h. The essentials: (§1)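 P. berghei cultures were exposed to peptides in PBS with 0.1% DMSO and 5% ethanol for 16 h at 37 °C, with chloroquine as positive control. Smears were made from 0.5 mL culture samples and schizonts counted per 2000 erythrocytes. Four concentrations were each run in duplicate and averaged. IC50 is the concentration giving 50% fewer schizonts than drug-free controls, extrapolated from the concentration–response curve.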

The subject of assay [3] is Plasmodium berghei. Description: Antimalarial activity against Plasmodium berghei. Type of assay: functional, organism-based. Put shortly:
as §1

`O=C1N[C@@H](Cc2ccccc2)C(=O)N[C@H]1Cc1ccccc1`: the Activity in the assay with Plasmodium berghei [1] worked out at 84.33%. Also, the IC50 (commonly the concentration that inhibits the measured activity by half) in the assay on Plasmodium berghei [2] is 2.54 µM.

As for `O=C1CNC(=O)[C@H](Cc2ccccc2)N1`, in the assay with Plasmodium berghei [1], the Activity is reported as 70.37%. The IC50 with Plasmodium berghei [2] came to 4.26 µM.

In the case of `CC(C)(C)OC(=O)N[C@@H](CCCNC(=O)OCc1ccccc1)C(=O)N[C@@H](Cc1ccccc1)C(=O)OC(C)(C)C`, the Activity in the assay on Plasmodium berghei [1] is recorded as 35.29%. For the same molecule, the IC50 with Plasmodium berghei [2] is more than 200 µM.

On to `COC(=O)[C@H](Cc1ccccc1)NC(=O)[C@H](CCCNC(=O)OCc1ccccc1)NC(=O)OC(C)(C)C`, for which the Activity in the assay with Plasmodium berghei [1] came out at 40%. Besides, the IC50 with Plasmodium berghei [2] is more than 200 µM.

With `CC(C)[C@H](NC(=O)[C@H](CCCNC(=O)OCc1ccccc1)NC(=O)OC(C)(C)C)C(=O)OC(C)(C)C`, the Activity in the assay on Plasmodium berghei [1] was 55.73%. In the assay on Plasmodium berghei [2], the midpoint of inhibition, the IC50, lay at 33.9 µM.

On to `COC(=O)[C@@H](NC(=O)[C@@H](CCCNC(=O)OCc1ccccc1)NC(=O)OC(C)(C)C)C(C)C`, for which the Activity in the assay on Plasmodium berghei [1] worked out at 57.2%. The IC50 in the assay with Plasmodium berghei [2] turned out to be 3.05 µM.

Consider `CC(C)[C@H](NC(=O)[C@@H](CCCNC(=O)OCc1ccccc1)NC(=O)OC(C)(C)C)C(=O)OC(C)(C)C`, for which, in the assay with Plasmodium berghei [1], the Activity worked out at 72.64%. The molecule further returned an IC50 in the assay with Plasmodium berghei [2] of 2.78 µM.

As for `O=C(NCCC[C@@H]1NC(=O)[C@H](Cc2ccccc2)NC1=O)OCc1ccccc1`, the Activity with Plasmodium berghei [1] amounted to 72.93%. Moreover, the IC50 in the assay on Plasmodium berghei [2] was determined as 123 µM.

For `CC(C)[C@@H]1NC(=O)[C@H](CCCNC(=O)OCc2ccccc2)NC1=O`, in the assay with Plasmodium berghei [1], the Activity came to 69.23%. This molecule also showed an IC50 in the assay with Plasmodium berghei [2] of 66 µM.

`CC(C)[C@@H]1NC(=O)[C@@H](CCCNC(=O)OCc2ccccc2)NC1=O`: the Activity in the assay on Plasmodium berghei [1] is 70.08%. In the assay on Plasmodium berghei [2], this molecule registered an IC50 of 3.09 µM.

For `CC(C)[C@@H]1NC(=O)[C@H](CCCCNC(=O)OCc2ccccc2)NC1=O`, in the assay with Plasmodium berghei [1], the Activity worked out at 79.2%. Further, half-maximal inhibition in the assay with Plasmodium berghei [2] (IC50) was put at 3.12 µM.

Turning to `CN1CC(=O)N[C@@H](Cc2ccccc2)C1=O`, the Activity in the assay with Plasmodium berghei [1] came out at 83.76%. Further, the IC50 in the assay with Plasmodium berghei [2] worked out at 2.26 µM.

Consider `CC(C)[C@@H]1NC(=O)[C@H](C(C)C)NC1=O`, for which, in the assay with Plasmodium berghei [1], the Activity worked out at 87.18%. In the assay with Plasmodium berghei [2], this molecule displayed an IC50 of 2.45 µM.

For `CC(C)[C@@H]1NC(=O)CNC1=O`, the Activity in the assay with Plasmodium berghei [1] was found to be 88.03%. Also, the IC50 with Plasmodium berghei [2] was determined as 3.23 µM.

Take `CC(C)[C@@H]1NC(=O)[C@H](Cc2ccccc2)NC1=O`: the Activity in the assay on Plasmodium berghei [1] turned out to be 61.07%. Moreover, half-maximal inhibition with Plasmodium berghei [2] (IC50) was put at 3.89 µM.

As for `CC(C)(C)OC(=O)NCC(=O)N[C@@H](Cc1ccccc1)C(=O)OC(C)(C)C` (Boc-Gly-Phe-OtBu), in the assay on Plasmodium berghei [1], the Activity is 54.26%. The molecule also displayed an IC50 with Plasmodium berghei [2] of 164 µM.

Consider `CC(C)[C@H](NC(=O)CNC(=O)OC(C)(C)C)C(=O)OC(C)(C)C` (Boc-Gly-Val-OtBu), for which the Activity in the assay on Plasmodium berghei [1] is given as 59.55%. This molecule came in with an IC50 in the assay on Plasmodium berghei [2] of 3.16 µM.

Consider `CC(C)(C)OC(=O)N[C@@H](Cc1ccccc1)C(=O)N[C@@H](Cc1ccccc1)C(=O)OC(C)(C)C` (Boc-Phe-Phe-OtBu), for which the Activity in the assay on Plasmodium berghei [1] came out at 55.73%. In addition, in the assay on Plasmodium berghei [2], half-maximal inhibition (IC50) required 112 µM.

As for `CC(C)[C@H](NC(=O)[C@H](Cc1ccccc1)NC(=O)OC(C)(C)C)C(=O)OC(C)(C)C` (Boc-Phe-Val-OtBu), the Activity in the assay with Plasmodium berghei [1] was 77.94%. This molecule returned an IC50 with Plasmodium berghei [2] of 3.23 µM.

On to `COC(=O)CN(C)C(=O)[C@H](Cc1ccccc1)NC(=O)OC(C)(C)C` (Boc-Phe-[Sar]-OMe), for which, in the assay on Plasmodium berghei [1], the Activity was determined as 79.41%. This molecule also gave an IC50 in the assay with Plasmodium berghei [2] of 3.63 µM.

As to `CN(CC(=O)OC(C)(C)C)C(=O)[C@H](Cc1ccccc1)NC(=O)OC(C)(C)C` (Boc-Phe-[Sar]-OtBu), the Activity in the assay with Plasmodium berghei [1] stood at 79.41%. Inhibition in the assay on Plasmodium berghei [2] was half-maximal at 3.38 µM (IC50).

For the molecule `CC(C)[C@H](NC(=O)OC(C)(C)C)C(=O)N[C@@H](Cc1ccccc1)C(=O)OC(C)(C)C` (Boc-Val-Phe-OtBu), the Activity in the assay with Plasmodium berghei [1] worked out at 73.08%. Moreover, in the assay on Plasmodium berghei [2], 7.07 µM corresponded to half-maximal inhibition (IC50).

In the case of `CC(C)[C@H](NC(=O)OC(C)(C)C)C(=O)N[C@H](C(=O)OC(C)(C)C)C(C)C` (Boc-Val-Val-OtBu), in the assay with Plasmodium berghei [1], the Activity is listed as 77.64%. For the same molecule, the IC50 in the assay with Plasmodium berghei [2] turned out to be 2.81 µM.

In the assay on Plasmodium berghei [3], `NCCCC(NC(=O)[C@H](Cc1ccccc1)NC(=O)C(CCCN)NC(=O)[C@@H](N)Cc1ccccc1)C(=O)O` (stereo not given in full) (H-F[ξOrn]F[ξOrn]-OH) yielded an IC50 of 2.5 µM.

`NCCCC[C@H](N)C(=O)N[C@@H](Cc1ccccc1)C(=O)N[C@@H](Cc1ccccc1)C(=O)NC(CCCN)C(=O)O` (stereo not given in full) (H-KFF[ξOrn]-OH) returned an IC50 with Plasmodium berghei [3] of 2.5 µM.

For `CCN(CC)CCCC(C)Nc1ccnc2cc(Cl)ccc12` (stereo not given) [CHLOROQUINE], the Activity with Plasmodium berghei [1] came to 100%. In addition, in the assay on Plasmodium berghei [2], the IC50 turned out to be 0.06 µM.
